# Data as given in ChEMBL document CHEMBL3351619 (J Med Chem, 2014).
# Activity calls are given as the source filed them. The calls are words filed in the database; no cut-off is given here.
# Tests used:
# [1] = target: T1, 5-hydroxytryptamine receptor 7 (Homo sapiens, UniProt P34969); assay: Displacement of [3H]LSD from human 5-HT7 expressed in HEK-293 cells after 120 mins by scintillation spectrometry; format: cell-based, HEK293
# Summary of the method: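 Competition binding on membranes of CHO-K1 or HEK-293 cells transfected with human 5-HT7 receptor, radioligand [3H]LSD; 5-CT as reference. Two to four experiments, each in triplicate; Ki reported as mean.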
# [2] = target: T2, 5-hydroxytryptamine receptor 1A (Homo sapiens, UniProt P08908); assay: Displacement of [3H]-8-OH-DPAT from human 5-HT1A expressed in CHO-K1 cells after 120 mins by scintillation spectrometry; format: cell-based
# T2 sequence (P08908 whole entry): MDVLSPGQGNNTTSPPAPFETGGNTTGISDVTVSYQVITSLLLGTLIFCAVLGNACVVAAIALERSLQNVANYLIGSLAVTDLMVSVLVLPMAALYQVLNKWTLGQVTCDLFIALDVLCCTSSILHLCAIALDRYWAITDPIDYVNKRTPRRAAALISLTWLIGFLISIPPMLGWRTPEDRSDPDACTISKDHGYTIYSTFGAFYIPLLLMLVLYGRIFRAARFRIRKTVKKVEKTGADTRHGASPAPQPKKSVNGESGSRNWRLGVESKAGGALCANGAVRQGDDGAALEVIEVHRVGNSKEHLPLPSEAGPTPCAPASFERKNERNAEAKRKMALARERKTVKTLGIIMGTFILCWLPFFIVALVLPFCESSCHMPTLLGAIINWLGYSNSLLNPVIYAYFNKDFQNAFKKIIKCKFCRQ
# Summary of the method: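 Competitive radioligand binding on membranes from transfected cells expressing human 5-HT1A receptor, with [3H]-8-OH-DPAT as the radioligand. Affinity is given as Ki, the mean of two to four experiments, each run in triplicate.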
# [3] = target: T1, 5-hydroxytryptamine receptor 7; assay: Agonist activity at human 5-HT7 expressed in HEK-293 cells assessed as increase in cAMP level after 45 mins by HTRF assay; format: functional, cell-based, HEK293
# [4] = target: T1, 5-hydroxytryptamine receptor 7; assay: Antagonist activity at human 5-HT7 expressed in HEK-293 cells assessed as inhibition in serotonin-induced increase in cAMP level after 45 mins by HTRF assay; format: functional, cell-based, HEK293
# Summary of the method: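 From the concentration–response curve, maximal inhibition (Imax) and IC50 were read, and the dissociation constant KB was calculated.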
# Mus musculus [5] = assay: Inhibition of 8-OH-DPAT-induced hypothermia in C57BL/6J mouse assessed as reduction in core body temperature at 1 mg/kg, ip administered 30 mins prior challenge as single dose; format: functional, organism-based; design: dose 1 mg/kg
# Summary of the method: (§1)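 C57BL/6J mice (male and female, 8−12 weeks), single ip doses in 0.9% saline vehicle, start 9:00 h. Rectal probe core temperature taken at baseline just before injection, at 15 and 30 min, then every 30 min to 2 h. For antagonism, test drug given 30 min before 8-OH-DPAT (0.3 mg/kg ip).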
# Mus musculus [6] = assay: Effect on core body temperature in C57BL/6J mouse at 0.3 to 1 mg/kg, ip administered as single dose; format: functional, organism-based; summary of the method: as §1
# Mus musculus [7] = assay: Antidepressant activity in C57BL/6J mouse assessed as decrease in the immobility at 1 mg/kg, ip administered as single dose measured for last 4 mins of test by tail suspension method relative to vehicle-treated control; format: functional, organism-based; design: dose 1 mg/kg
# Mus musculus [8] = assay: Antidepressant activity in C57BL/6J mouse assessed as decrease in the immobility at 10 mg/kg, ip administered as single dose measured for last 4 mins of test by tail suspension method relative to vehicle-treated control; format: functional, organism-based; design: dose 10 mg/kg
# Mus musculus [9] = assay: Antidepressant activity in C57BL/6J mouse assessed as decrease in the immobility at 1 mg/kg, ip administered as single dose measured for last 4 mins of test by forced swim test relative to vehicle-treated control; format: functional, organism-based; design: dose 1 mg/kg
# Summary of the method: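 Male and female C57BL/6J mice, 8−12 weeks, group housed; single ip injection, 0.9% saline vehicle; start 9:00 h. Mouse placed 6 min in clear cylinder (16 cm diameter, 25 cm high) holding 10 cm of 25 °C water, replaced between animals; trained observer scored immobility (no movement beyond keeping head above surface) over last 4 min. N = 7−9/group; Student's two-tailed unpaired t test.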
# [10] = target: Sodium-dependent serotonin transporter (Homo sapiens) (UniProt P31645); assay: Displacement of [3H]imipramine from 5-HT transporter (unknown origin) at 1 uM after 60 mins
# Summary of the method: (§2)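 Single test concentration of 1 μM; percent displacement of the respective radioligand binding at each target.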
# [11] = target: 5-hydroxytryptamine receptor 2A (Homo sapiens) (UniProt P28223); assay: Displacement of [3H]ketanserin from 5-HT2A (unknown origin) at 1 uM after 60 mins; summary of the method: as §2
# [12] = target: Melatonin receptor (Homo sapiens) (UniProt P48039+P49286); assay: Displacement of [125I]-2-iodomelatonin from MT1 (unknown origin) at 1 uM after 60 mins; format: protein assay; summary of the method: as §2
# [13] = target: T3, Corticotropin-releasing factor receptor 1 (Homo sapiens) (UniProt P34998); assay: Displacement of [125I]sauvagine from CRF1 (unknown origin) at 1 uM after 120 mins; summary of the method: as §2
# T3 sequence (whole entry): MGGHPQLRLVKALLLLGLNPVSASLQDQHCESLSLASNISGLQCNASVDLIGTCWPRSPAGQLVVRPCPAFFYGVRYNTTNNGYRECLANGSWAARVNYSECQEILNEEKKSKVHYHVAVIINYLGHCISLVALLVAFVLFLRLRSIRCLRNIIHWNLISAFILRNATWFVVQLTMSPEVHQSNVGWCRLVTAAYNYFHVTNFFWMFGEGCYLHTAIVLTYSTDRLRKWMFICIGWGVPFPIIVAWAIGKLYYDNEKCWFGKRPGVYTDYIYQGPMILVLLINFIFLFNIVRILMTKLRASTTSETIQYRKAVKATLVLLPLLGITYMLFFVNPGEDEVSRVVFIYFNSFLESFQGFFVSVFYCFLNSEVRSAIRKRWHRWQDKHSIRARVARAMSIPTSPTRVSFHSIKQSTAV
# T1 sequence (P34969 whole entry): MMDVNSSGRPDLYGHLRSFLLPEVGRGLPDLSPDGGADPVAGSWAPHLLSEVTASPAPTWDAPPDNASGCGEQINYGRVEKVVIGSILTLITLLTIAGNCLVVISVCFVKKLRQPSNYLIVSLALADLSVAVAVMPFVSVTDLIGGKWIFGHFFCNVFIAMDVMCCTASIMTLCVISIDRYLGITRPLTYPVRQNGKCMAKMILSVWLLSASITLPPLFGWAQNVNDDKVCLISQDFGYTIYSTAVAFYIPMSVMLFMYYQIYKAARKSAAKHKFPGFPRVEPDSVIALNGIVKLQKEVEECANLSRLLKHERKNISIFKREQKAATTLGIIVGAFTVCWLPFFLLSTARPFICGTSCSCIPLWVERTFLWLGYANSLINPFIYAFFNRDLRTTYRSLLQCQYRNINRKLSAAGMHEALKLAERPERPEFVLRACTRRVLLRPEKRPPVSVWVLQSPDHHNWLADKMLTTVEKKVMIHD
# Chain of Sodium-dependent serotonin transporter (Homo sapiens) (P31645 whole entry, looked up): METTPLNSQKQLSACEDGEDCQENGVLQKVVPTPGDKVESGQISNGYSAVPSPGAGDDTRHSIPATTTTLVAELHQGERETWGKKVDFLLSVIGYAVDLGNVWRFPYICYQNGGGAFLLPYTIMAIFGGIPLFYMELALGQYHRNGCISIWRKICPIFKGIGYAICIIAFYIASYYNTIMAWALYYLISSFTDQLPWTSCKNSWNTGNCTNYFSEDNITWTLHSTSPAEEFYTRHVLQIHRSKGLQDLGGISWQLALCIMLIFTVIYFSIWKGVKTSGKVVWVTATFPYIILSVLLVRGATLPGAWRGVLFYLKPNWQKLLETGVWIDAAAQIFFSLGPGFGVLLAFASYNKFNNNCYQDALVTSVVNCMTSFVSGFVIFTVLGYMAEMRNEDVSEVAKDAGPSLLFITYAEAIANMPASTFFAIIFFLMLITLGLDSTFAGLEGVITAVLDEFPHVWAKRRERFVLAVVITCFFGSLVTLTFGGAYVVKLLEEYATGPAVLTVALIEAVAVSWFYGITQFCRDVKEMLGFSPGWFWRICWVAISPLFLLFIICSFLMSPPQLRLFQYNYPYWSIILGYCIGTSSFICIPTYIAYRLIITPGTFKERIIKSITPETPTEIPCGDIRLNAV
# Chain of 5-hydroxytryptamine receptor 2A (Homo sapiens) (P28223 whole entry): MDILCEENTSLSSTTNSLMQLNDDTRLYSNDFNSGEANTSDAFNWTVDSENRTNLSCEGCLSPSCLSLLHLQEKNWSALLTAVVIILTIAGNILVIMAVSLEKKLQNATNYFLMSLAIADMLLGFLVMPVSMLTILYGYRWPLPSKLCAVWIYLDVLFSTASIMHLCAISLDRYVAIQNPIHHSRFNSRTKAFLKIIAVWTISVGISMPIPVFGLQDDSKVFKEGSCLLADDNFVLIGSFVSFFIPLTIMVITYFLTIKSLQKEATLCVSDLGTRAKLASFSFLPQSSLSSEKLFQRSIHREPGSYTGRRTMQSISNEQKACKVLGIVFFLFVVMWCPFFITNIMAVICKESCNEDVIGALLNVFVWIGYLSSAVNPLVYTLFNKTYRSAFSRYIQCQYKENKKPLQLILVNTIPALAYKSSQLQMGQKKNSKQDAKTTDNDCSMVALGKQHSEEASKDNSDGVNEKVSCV
SMILES,Ki [1] [nM],Ki [2] [nM],IC50 [4] [nM],other results
O=C1Cc2ccccc2N1CCCCCCCN1CCc2ccccc2C1,36,> 1000,,
O=C1Cc2ccccc2N1CCCCCCCN1CC[C@H]2CCCC[C@@H]2C1 (racemic),62,> 1000,,
O=C1Cc2ccccc2N1CC/C=C/CCN1CCc2ccccc2C1,0.7,> 1000,2200,EC50 [3]: 230 nM; inhibition (Mus musculus [5]): Active; Activity (Mus musculus [6]): inactive; Activity (Mus musculus [7]): Active; Activity (Mus musculus [8]): inactive; Activity (Mus musculus [9]): Active; inhibition [10]: 14%; inhibition [11]: 15%; inhibition [12]: -4%; inhibition [13]: -10%
O=C1Cc2ccccc2N1CCCCCN1CC[C@H]2CCCC[C@@H]2C1 (racemic),41,491,,
O=C1Cc2ccccc2N1CCCCCN1CCc2ccccc2C1,28,523,,
CN1C[C@@H](NS(=O)(=O)N(C)C)C[C@@H]2c3cccc4c3c(cn4C)C[C@H]21 [MESULERGINE],,,290,
O=C1Cc2ccccc2N1CCCCN1CC[C@H]2CCCC[C@@H]2C1 (racemic),29,470,,
O=C1Cc2ccccc2N1CC/C=C/CCN1CC[C@H]2CCCC[C@@H]2C1 (racemic),2.7,> 1000,2300,EC50 [3]: 60 nM
O=C1Cc2ccccc2N1CCCCCCN1CCc2ccccc2C1,24,576,,
